Drawing on ChEMBL document CHEMBL1157000, “Aminofurazans as potent inhibitors of AKT kinase” (Bioorg Med Chem Lett, 2009), this text covers IC50, Ki and inhibition for 21 compounds.

The subject of one assay is BT-474. Put plainly: Antiproliferative activity against human BT474 cells. Type of assay: functional, cell-based. The method, boiled down:
(§1)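 Cell proliferation inhibition in tumour lines (BT474, LNCaP) and non-tumour HFF cells; values are the mean of at least two experiments.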

A further assay relates to HFF. Put plainly: Antiproliferative activity against human HFF cells. In kind it is functional, cell-based. In a few lines:
as §1

Assay [1] concerns the target RAC-alpha serine/threonine-protein kinase (Homo sapiens, UniProt P31749). Put plainly: Inhibition of AKT.
In assay [2] the target is RAC-gamma serine/threonine-protein kinase (Homo sapiens, UniProt Q9Y243). Kind of assay: Inhibition of AKT3.
A further assay relates to LNCaP. Kind of assay: Antiproliferative activity against human LNCAP cells. Type of assay: functional, cell-based. In a few lines: as §1
Another assay deals with Mus musculus. Kind of assay: Inhibition of GSK3B phosphorylation in human BT474 cells xenografted in ip dosed mouse. In kind it is functional, organism-based. The settings on record: BT-474. In a few lines:
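Mice bearing BT474 xenografts were dosed ip at […], 12.5 or 25 mg/kg, with a vehicle control group. GSK3b phosphorylation in the tumours was the read-out.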

Molecules are shown by their SMILES.

RAC-gamma serine/threonine-protein kinase, sequence (Q9Y243 whole entry): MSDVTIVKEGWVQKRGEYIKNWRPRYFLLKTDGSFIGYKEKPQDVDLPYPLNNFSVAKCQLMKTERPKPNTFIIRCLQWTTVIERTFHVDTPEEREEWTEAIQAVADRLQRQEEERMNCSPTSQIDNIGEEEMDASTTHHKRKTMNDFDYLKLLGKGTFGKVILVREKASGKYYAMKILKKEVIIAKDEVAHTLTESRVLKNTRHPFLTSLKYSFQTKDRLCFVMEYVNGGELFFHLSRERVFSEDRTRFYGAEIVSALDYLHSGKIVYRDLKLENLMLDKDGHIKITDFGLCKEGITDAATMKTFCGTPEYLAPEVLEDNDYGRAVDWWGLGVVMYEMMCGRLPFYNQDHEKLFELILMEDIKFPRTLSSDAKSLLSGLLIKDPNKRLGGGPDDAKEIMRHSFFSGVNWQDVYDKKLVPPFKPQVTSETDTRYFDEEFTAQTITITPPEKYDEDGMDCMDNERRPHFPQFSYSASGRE
RAC-alpha serine/threonine-protein kinase, sequence (P31749 whole entry): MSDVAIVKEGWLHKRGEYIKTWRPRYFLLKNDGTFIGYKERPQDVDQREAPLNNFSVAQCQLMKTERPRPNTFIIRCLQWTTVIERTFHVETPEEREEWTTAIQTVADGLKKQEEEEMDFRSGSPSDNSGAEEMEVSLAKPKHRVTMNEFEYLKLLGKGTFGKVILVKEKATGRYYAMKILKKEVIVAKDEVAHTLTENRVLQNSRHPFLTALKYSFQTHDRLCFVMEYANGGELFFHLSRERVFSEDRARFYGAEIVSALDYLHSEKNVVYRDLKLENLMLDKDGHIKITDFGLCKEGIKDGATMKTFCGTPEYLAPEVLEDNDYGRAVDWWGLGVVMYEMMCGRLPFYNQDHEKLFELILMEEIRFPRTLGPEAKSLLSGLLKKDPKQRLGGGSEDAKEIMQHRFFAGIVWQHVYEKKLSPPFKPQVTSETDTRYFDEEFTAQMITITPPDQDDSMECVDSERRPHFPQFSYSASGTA

Consider `CCn1c(-c2nonc2N)nc2c(C#CC(C)(C)O)nc(OC[C@H](N)Cc3ccccc3)cc21`, for which the half-inhibitory concentration (IC50) (in general, the point on the concentration scale where inhibition reaches its midpoint) turned out to be 742 nM in the assay with BT-474; 8000 nM in the assay with HFF; 0.6 nM in assay [1]; 3 nM in assay [2]; 20 nM with LNCaP. For the same compound, the affinity in assay [1] corresponds to a Ki of 0.2 nM.
As to `CCn1c(-c2nonc2N)nc2c(C#CC(C)(C)O)nc(CN)cc21`, the IC50 is 806 nM in the assay with BT-474, 24000 nM with HFF, 6 nM in assay [1] and 296 nM with LNCaP.
Turning to `CCn1c(-c2nonc2N)nc2c(C#CC(C)(C)O)nc(OC[C@H](C)N)cc21`, the half-maximal inhibitory concentration (IC50) in the assay with BT-474 stood at 4860 nM; with HFF, 28000 nM; in assay [1], 13 nM; in the assay on LNCaP, 560 nM.
With `CCn1c(-c2nonc2N)nc2c(C#CC(C)(C)O)nc(OCCN)cc21`, the IC50 was 1080 nM in the assay with BT-474; 5000 nM in the assay with HFF; 5 nM in assay [1]; 43 nM in assay [2]; 497 nM with LNCaP. Moreover, the Ki – broadly, the equilibrium dissociation constant of an inhibitor or competing ligand from its target – in assay [1] was 6 nM.
Turning to `CCn1c(-c2nonc2N)nc2c(C#CC(C)(C)O)nc(CCN)cc21`, the half-maximal inhibitory concentration (IC50) in the assay with BT-474 stood at 1090 nM; with HFF it was 24000 nM; in assay [1], 4 nM; in the assay with LNCaP it was 2020 nM.
Consider `CCn1c(-c2nonc2N)nc2c(C#CC(C)(C)O)nc(CN(C)C)cc21`, for which the IC50 in the assay on BT-474 came out at 357 nM; in the assay with HFF, 30000 nM; in assay [1], 2 nM; with LNCaP, 114 nM.
Regarding `CCn1c(-c2nonc2N)nc2c(C#CC(C)(C)O)nc(CN3CCCC3)cc21` [GSK-1000163A], the 50% inhibitory concentration (IC50) in the assay on BT-474 worked out at 1250 nM; in the assay with HFF, 30000 nM; in assay [1] it was 6 nM; in assay [2], 22 nM; in the assay on LNCaP, 313 nM.
As for `CCn1c(-c2nonc2N)nc2c(C#CC(C)(C)O)nc(O[C@H](CCN)c3ccccc3)cc21`, the concentration for half-maximal inhibition (IC50) amounted to 224 nM with BT-474; 29000 nM with HFF; 4 nM in assay [1]; 65 nM in assay [2]; 85 nM in the assay with LNCaP. Moreover, the Ki in assay [1] came out at 1.9 nM.
On to `CCn1c(-c2nonc2N)nc2c(C#CC(C)(C)O)nc(CNC)cc21`, for which the IC50 in the assay with BT-474 was 439 nM; in the assay with HFF, 5900 nM; in assay [1] it was 3 nM; in the assay on LNCaP it was 201 nM.
Consider `CCn1c(-c2nonc2N)nc2c(C#CC(C)(C)O)nc(OC[C@H](N)c3ccccc3)cc21` [GSK-943949A], for which the half-inhibitory concentration (IC50) in the assay with BT-474 was 2100 nM; in the assay on HFF, 5000 nM; in assay [1] it was 3 nM; in assay [2], 17 nM; in the assay on LNCaP, 124 nM.
Take `CCn1c(-c2nonc2N)nc2c(C#CC(C)(C)O)nc(OCCCN)cc21`: the IC50 stood at 7120 nM in the assay with BT-474, 30000 nM in the assay with HFF, 16 nM in assay [1] and 3180 nM with LNCaP. Besides, affinity in assay [1] was put at a Ki of 115 nM.
For the compound `CCn1c(-c2nonc2N)nc2c(C#CC(C)(C)O)nc(O[C@@H](CCN)c3ccccc3)cc21`, the IC50 in the assay with BT-474 turned out to be 1 nM; in the assay with HFF, 11000 nM; in assay [1] it was 2 nM; in the assay on LNCaP, 5 nM. The compound also had a Ki in assay [1] of 0.2 nM.
As for `CCn1c(-c2nonc2N)nc2c(C#CC(C)(C)O)nc(OC[C@@H](C)N)cc21`, the 50% inhibitory concentration (IC50) in the assay with BT-474 came out at 860 nM; with HFF, 17000 nM; in assay [1], 8 nM; with LNCaP it was 220 nM.
On to `CCn1c(-c2nonc2N)nc2c(C#CC(C)(C)O)nc(OC[C@@H](N)c3ccccc3)cc21` [GSK-938890A], for which the IC50 in the assay with BT-474 turned out to be 3440 nM; in the assay with HFF, 20000 nM; in assay [1], 5 nM; in assay [2], 49 nM; with LNCaP, 176 nM.
With `CCn1c(-c2nonc2N)nc2c(C#CC(C)(C)O)nc(O[C@H](CN)c3ccccc3)cc21`, the IC50 in the assay on BT-474 was 124 nM; in the assay on HFF, 20000 nM; in assay [1] it was 3 nM; with LNCaP it was 68 nM. In assay [1], this compound returned an inhibition constant Ki of 3 nM.
Take `CCn1c(-c2nonc2N)nc2c(C#CC(C)(C)O)ncc(OC[C@H]3CCCNC3)c21` [GSK-690693]: the concentration for half-maximal inhibition (IC50) was 69 nM in the assay on BT-474, over 23000 nM in the assay on HFF and 21 nM in the assay with LNCaP.
Take `CCn1c(-c2nonc2N)nc2c(C#CC(C)(C)O)nc(OC[C@@H](N)Cc3ccccc3)cc21`: the IC50 with BT-474 turned out to be 1500 nM; in the assay with HFF, 7000 nM; in assay [1], 3 nM; in the assay with LNCaP, 101 nM.
`CCn1c(-c2nonc2N)nc2c(C#CC(C)(C)O)nc(O[C@@H](CN)c3ccccc3)cc21`: the 50% inhibitory concentration (IC50) with BT-474 amounted to 35 nM; in the assay with HFF, 519 nM; in assay [1] it was 1 nM; in assay [2], 1 nM; in the assay on LNCaP, 27 nM. Besides, affinity in assay [1] was put at a Ki of 0.4 nM. Moreover, the inhibition entry with Mus musculus was “Dose-dependent effect”.
Take `CCn1c(-c2nonc2N)nc2c(C#CC(C)(C)O)nc(OCCCCN)cc21`: the half-inhibitory concentration (IC50) in the assay with BT-474 was found to be 20000 nM; in the assay on HFF it was 30000 nM; in assay [1], 63 nM; in the assay on LNCaP it was 6160 nM.
In the case of `CCn1c(-c2nonc2N)nc2c(C#CC(C)(C)O)nc(OCCNC)cc21`, the IC50 in the assay with BT-474 came to 3190 nM; in the assay with HFF, 17000 nM; in assay [1] it was 12 nM; in the assay with LNCaP it was 896 nM.
With `CCn1c(-c2nonc2N)nc2c(C#CC(C)(C)O)nc(CCCN)cc21`, the 50% inhibitory concentration (IC50) came to 3520 nM in the assay on BT-474; 23000 nM with HFF; 3 nM in assay [1]; 30 nM in assay [2]; 4720 nM in the assay with LNCaP.
